Among the data in ChEMBL document CHEMBL5108036, “A concise SAR-analysis of antimicrobial cationic amphipathic barbiturates for an improved activity-toxicity profile” (Eur J Med Chem, 2022) are MIC and EC50 values, retold here.

The subject of one data set is Escherichia coli. In words: Antibacterial activity against Escherichia coli ATCC 25922 incubated for 48 hrs and measured by broth microdilution assay. It is filed as functional. Put shortly: (§1)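 MICs in µg/mL were measured against the reference strains S. aureus ATCC 9144, B. subtilis 168, E. coli ATCC 25922 and P. aeruginosa ATCC 27853. Compounds were tested as di-TFA salts.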
(In general: Broth dilution looks for growth in wells or tubes with falling amounts of substance.)

For a further data set, the system named is Staphylococcus aureus. Kind of data set: Antibacterial activity against Staphylococcus aureus ATCC 9144 incubated for 48 hrs and measured by broth microdilution assay. It is filed as functional. Put shortly: as §1
The nature of data set [1]: Hemolytic activity in human RBC measured after 1 hr by microplate reader method. It is filed as toxicity, cell-based, Erythrocyte. As to conditions: human, human red blood cells (erythrocytes). The method in brief: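 Human red blood cell lysis was used as the cytotoxicity read-out, expressed as EC50 in µg/mL. The highest concentration tested was 500 µM. Compounds were tested as di-TFA salts.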

Another data set relates to Pseudomonas aeruginosa. In words: Antibacterial activity against Pseudomonas aeruginosa ATCC 27853 incubated for 48 hrs and measured by broth microdilution assay. It is filed as functional. The method in brief:
as §1

The next data set concerns Bacillus subtilis. In words: Antibacterial activity against Bacillus subtilis 168 incubated for 48 hrs and measured by broth microdilution assay. It is filed as functional. The method in brief:
as §1

The MIC is the lowest concentration that inhibits growth of the organism. Low readings indicate greater potency, high ones weaker potency. As usually defined, the EC50 is the concentration needed to bring the measured effect to its halfway point. The low end stands for a more potent agent, the high end for a less potent agent.

As to `N=C(N)NCCCCN1C(=O)N(CCCCNC(=N)N)C(=O)C(Cc2cc(Br)cc(Br)c2)(Cc2ccc(Br)c3ccccc23)C1=O.O=C(O)C(F)(F)F.O=C(O)C(F)(F)F` (configuration not stated), the MIC against Escherichia coli was found to be 4 µg/mL; in the data set with Staphylococcus aureus it was 1 µg/mL; with Pseudomonas aeruginosa, 8 µg/mL; with Bacillus subtilis it was 4 µg/mL. Besides, the EC50 at 1 h in data set [1] turned out to be 58 µg/mL.
Consider `N=C(N)NCCCN1C(=O)N(CCCNC(=N)N)C(=O)C(Cc2ccc(C(F)(F)F)cc2)(Cc2cc(Br)cc(Br)c2)C1=O.O=C(O)C(F)(F)F.O=C(O)C(F)(F)F` (configuration not stated), for which the MIC was 16 µg/mL in the data set with Escherichia coli, 4 µg/mL against Staphylococcus aureus, 64 µg/mL in the data set on Pseudomonas aeruginosa and 4 µg/mL against Bacillus subtilis. For the same compound, the EC50 at 1 h in data set [1] is > 480 µg/mL.
On to `NCCCCN1C(=O)N(CCCCN)C(=O)C(Cc2c(Br)cc(Br)cc2Br)(Cc2c(Br)cc(Br)cc2Br)C1=O.O=C(O)C(F)(F)F.O=C(O)C(F)(F)F`, for which the MIC was 4 µg/mL with Escherichia coli, 2 µg/mL with Staphylococcus aureus, 4 µg/mL against Pseudomonas aeruginosa and 2 µg/mL with Bacillus subtilis. The response in data set [1] was half-maximal at 30 µg/mL (EC50 at 1 h).
Turning to `N=C(N)NCCN1C(=O)N(CCNC(=N)N)C(=O)C(Cc2cc(Br)cc(Br)c2)(Cc2cc(Br)cc(Br)c2)C1=O.O=C(O)C(F)(F)F.O=C(O)C(F)(F)F`, the MIC with Escherichia coli turned out to be 4 µg/mL; in the data set on Staphylococcus aureus, 2 µg/mL; with Pseudomonas aeruginosa, 16 µg/mL; against Bacillus subtilis, 2 µg/mL. This compound returned an EC50 at 1 h in data set [1] of 164 µg/mL.
Consider `O=C(O)c1cn(C2CC2)c2cc(N3CCNCC3)c(F)cc2c1=O` [CIPROFLOXACIN], for which the MIC against Escherichia coli and with Bacillus subtilis was < 0.03 µg/mL each time.
As for `NCCCCN1C(=O)N(CCCCN)C(=O)C(Cc2ccc3cc(Br)ccc3n2)(Cc2ccc3cc(Br)ccc3n2)C1=O.O=C(O)C(F)(F)F.O=C(O)C(F)(F)F`, the MIC against Escherichia coli was found to be 256 µg/mL; with Staphylococcus aureus, 16 µg/mL; in the data set on Pseudomonas aeruginosa, 256 µg/mL; in the data set with Bacillus subtilis, 4 µg/mL. In addition, in data set [1], the EC50 at 1 h is > 469 µg/mL.
As for `N=C(N)NCCCCN1C(=O)N(CCCCNC(=N)N)C(=O)C(Cc2cc(Br)c(Br)cc2Br)(Cc2cc(Br)c(Br)cc2Br)C1=O.O=C(O)C(F)(F)F.O=C(O)C(F)(F)F`, the MIC in the data set on Escherichia coli was determined as 4 µg/mL; with Staphylococcus aureus, 4 µg/mL; in the data set on Pseudomonas aeruginosa, 8 µg/mL; with Bacillus subtilis it was 4 µg/mL. This compound displayed an EC50 at 1 h in data set [1] of 32 µg/mL.
`CCCCCCC1(Cc2cc(Br)cc(Br)c2)C(=O)N(CCCCN)C(=O)N(CCCCN)C1=O.O=C(O)C(F)(F)F.O=C(O)C(F)(F)F`: the MIC in the data set on Escherichia coli stood at 16 µg/mL; against Staphylococcus aureus, 4 µg/mL; in the data set on Pseudomonas aeruginosa, 16 µg/mL; with Bacillus subtilis, 4 µg/mL. In data set [1], this compound returned an EC50 at 1 h of 144 µg/mL.
As for `NCCCCN1C(=O)N(CCCCN)C(=O)C(Cc2ccc3ccccc3n2)(Cc2ccc3ccccc3n2)C1=O.O=C(O)C(F)(F)F.O=C(O)C(F)(F)F`, the MIC is > 256 µg/mL against Escherichia coli, 256 µg/mL in the data set on Staphylococcus aureus, > 256 µg/mL in the data set with Pseudomonas aeruginosa and 64 µg/mL against Bacillus subtilis. Moreover, the EC50 at 1 h in data set [1] is > 390 µg/mL.
`N=C(N)NCCCCN1C(=O)N(CCCCNC(=N)N)C(=O)C(Cc2cc(Br)cc(Br)c2)(Cc2cc(C(F)(F)F)cc(C(F)(F)F)c2)C1=O.O=C(O)C(F)(F)F.O=C(O)C(F)(F)F` (configuration not stated): the MIC in the data set with Escherichia coli worked out at 2 µg/mL; in the data set with Staphylococcus aureus, 2 µg/mL; against Pseudomonas aeruginosa, 4 µg/mL; in the data set with Bacillus subtilis it was 2 µg/mL. Also, the EC50 at 1 h in data set [1] amounted to 36 µg/mL.
Regarding `NCCCCCCN1C(=O)N(CCCCCCN)C(=O)C(Cc2cc(Br)cc(Br)c2)(Cc2cc(Br)cc(Br)c2)C1=O.O=C(O)C(F)(F)F.O=C(O)C(F)(F)F`, the MIC stood at 4 µg/mL against Escherichia coli, 4 µg/mL in the data set on Staphylococcus aureus, 16 µg/mL in the data set on Pseudomonas aeruginosa and 4 µg/mL against Bacillus subtilis. In addition, the response in data set [1] was half-maximal at 30 µg/mL (EC50 at 1 h).
For the compound `NCCCN1C(=O)N(CCCN)C(=O)C(Cc2cc(Br)cc(Br)c2)(Cc2cc(Br)cc(Br)c2)C1=O.O=C(O)C(F)(F)F.O=C(O)C(F)(F)F`, the MIC in the data set with Escherichia coli was determined as 8 µg/mL; against Staphylococcus aureus, 4 µg/mL; with Pseudomonas aeruginosa, 8 µg/mL; with Bacillus subtilis, 4 µg/mL. The compound further registered an EC50 at 1 h in data set [1] of 99 µg/mL.
With `NCCCCCN1C(=O)N(CCCCCN)C(=O)C(Cc2cc(Br)cc(Br)c2)(Cc2cc(Br)cc(Br)c2)C1=O.O=C(O)C(F)(F)F.O=C(O)C(F)(F)F`, the MIC in the data set with Escherichia coli is 8 µg/mL; in the data set on Staphylococcus aureus, 4 µg/mL; in the data set on Pseudomonas aeruginosa it was 8 µg/mL; in the data set with Bacillus subtilis it was 4 µg/mL. Also, in data set [1], it took 24 µg/mL to reach a half-maximal effect (EC50 at 1 h).
Regarding `N=C(N)N[C@H]1C[C@H](N2C(=O)N([C@H]3C[C@H](NC(=N)N)C3)C(=O)C(Cc3cc(Br)cc(Br)c3)(Cc3cc(Br)cc(Br)c3)C2=O)C1.O=C(O)C(F)(F)F.O=C(O)C(F)(F)F`, the MIC against Escherichia coli stood at 4 µg/mL; against Staphylococcus aureus, 2 µg/mL; against Pseudomonas aeruginosa, 8 µg/mL; with Bacillus subtilis, 4 µg/mL. In data set [1], this compound showed a 50% effective concentration (EC50) at 1 h of 62 µg/mL.
In the case of `NCCCCN1C(=O)N(CCCCN)C(=O)C(Cc2cc(Br)c(Br)cc2Br)(Cc2cc(Br)c(Br)cc2Br)C1=O.O=C(O)C(F)(F)F.O=C(O)C(F)(F)F`, the MIC is 8 µg/mL in the data set on Escherichia coli, 4 µg/mL in the data set on Staphylococcus aureus, 8 µg/mL against Pseudomonas aeruginosa and 4 µg/mL in the data set with Bacillus subtilis. It took 27 µg/mL to reach a half-maximal effect in data set [1] (EC50 at 1 h).
`CNCCCCN1C(=O)N(CCCCNC)C(=O)C(Cc2cc(Br)cc(Br)c2)(Cc2cc(Br)cc(Br)c2)C1=O.O=C(O)C(F)(F)F.O=C(O)C(F)(F)F`: the MIC against Escherichia coli was determined as 8 µg/mL; in the data set with Staphylococcus aureus, 8 µg/mL; in the data set with Pseudomonas aeruginosa it was 16 µg/mL; in the data set with Bacillus subtilis it was 4 µg/mL. The EC50 at 1 h in data set [1] turned out to be 73 µg/mL.
For `NCCCCN1C(=O)N(CCCCN)C(=O)C(Cc2ccc(C(F)(F)F)cc2)(Cc2cc(Br)cc(Br)c2)C1=O.O=C(O)C(F)(F)F.O=C(O)C(F)(F)F`, the MIC with Escherichia coli was 32 µg/mL; in the data set on Staphylococcus aureus, 16 µg/mL; against Pseudomonas aeruginosa, 64 µg/mL; with Bacillus subtilis, 8 µg/mL. In data set [1], this compound returned a concentration for a half-maximal effect (EC50) at 1 h of 342 µg/mL.
The matching figures for `CCCCCCC1(CCCCCC)C(=O)N(CCCCN)C(=O)N(CCCCN)C1=O.O=C(O)C(F)(F)F.O=C(O)C(F)(F)F`: 32 µg/mL, 16 µg/mL, 64 µg/mL, 8 µg/mL and > 333 µg/mL.
For `NCCCCN1C(=O)N(CCCCN)C(=O)C(Cc2cc(Br)cc(Br)c2)(C2CCCC2)C1=O.O=C(O)C(F)(F)F.O=C(O)C(F)(F)F`, in that order: 64 µg/mL, 16 µg/mL, 64 µg/mL, 8 µg/mL and > 407 µg/mL.
As for `N[C@H]1C[C@@H](N2C(=O)N([C@H]3C[C@@H](N)C3)C(=O)C(Cc3cc(Br)cc(Br)c3)(Cc3cc(Br)cc(Br)c3)C2=O)C1.O=C(O)C(F)(F)F.O=C(O)C(F)(F)F`, the minimal inhibitory concentration (MIC) in the data set with Escherichia coli worked out at 4 µg/mL; in the data set on Staphylococcus aureus it was 8 µg/mL; against Pseudomonas aeruginosa, 8 µg/mL; against Bacillus subtilis, 4 µg/mL. Moreover, the EC50 at 1 h in data set [1] was found to be 50 µg/mL.
`N=C(N)NCCCCCN1C(=O)N(CCCCCNC(=N)N)C(=O)C(Cc2cc(Br)cc(Br)c2)(Cc2cc(Br)cc(Br)c2)C1=O.O=C(O)C(F)(F)F.O=C(O)C(F)(F)F`: the MIC is 4 µg/mL against Escherichia coli, 4 µg/mL against Staphylococcus aureus, 8 µg/mL against Pseudomonas aeruginosa and 4 µg/mL against Bacillus subtilis. Moreover, the EC50 at 1 h in data set [1] came to 29 µg/mL.
